Test results published in ChEMBL document CHEMBL2417369, “Synthesis and evaluation of heteroaryl substituted diazaspirocycles as scaffolds to probe the ATP-binding site of protein kinases” (Bioorg Med Chem, 2013).

Assays:
[1] = target: Tyrosine-protein kinase Lck (Homo sapiens, UniProt P06239); assay: Inhibition of LCK (unknown origin) at 30 uM by microfluidic mobility shift assay relative to control
How it was run: (§1)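 Single-point screen in a 24-enzyme kinase panel using a microfluidic assay. Each compound was tested at […] with ATP at roughly the Km for each enzyme. The pan-AGC inhibitor H-89 served as an internal control on every plate.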

[2] = target: Tyrosine-protein kinase Lyn (Homo sapiens, UniProt P07948); assay: Inhibition of LYN (unknown origin) at 30 uM by microfluidic mobility shift assay relative to control; how it was run: as §1
Chain of Tyrosine-protein kinase Lyn (P07948 2-512 limits assumed): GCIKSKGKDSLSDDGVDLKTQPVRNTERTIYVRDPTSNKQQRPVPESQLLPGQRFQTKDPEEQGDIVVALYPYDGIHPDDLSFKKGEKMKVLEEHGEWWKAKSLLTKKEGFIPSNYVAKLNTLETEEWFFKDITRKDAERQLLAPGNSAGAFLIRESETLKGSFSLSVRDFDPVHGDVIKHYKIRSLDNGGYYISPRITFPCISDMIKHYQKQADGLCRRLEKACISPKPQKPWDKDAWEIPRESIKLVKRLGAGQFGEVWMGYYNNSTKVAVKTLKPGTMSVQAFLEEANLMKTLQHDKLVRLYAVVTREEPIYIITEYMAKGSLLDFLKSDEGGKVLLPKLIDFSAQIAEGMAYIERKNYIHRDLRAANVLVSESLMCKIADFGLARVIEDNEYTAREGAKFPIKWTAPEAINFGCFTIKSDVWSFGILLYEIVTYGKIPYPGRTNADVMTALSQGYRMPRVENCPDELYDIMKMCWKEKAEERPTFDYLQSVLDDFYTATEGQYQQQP

[3] = target: Insulin receptor (Homo sapiens) (UniProt P06213); assay: Inhibition of INSR (unknown origin) at 30 uM by microfluidic mobility shift assay relative to control; how it was run: as §1
[4] = target: Tyrosine-protein kinase Fyn (Homo sapiens, UniProt P06241); assay: Inhibition of FYN (unknown origin) at 30 uM by microfluidic mobility shift assay relative to control; how it was run: as §1
Chain of Tyrosine-protein kinase Fyn (P06241 2-537 limits assumed): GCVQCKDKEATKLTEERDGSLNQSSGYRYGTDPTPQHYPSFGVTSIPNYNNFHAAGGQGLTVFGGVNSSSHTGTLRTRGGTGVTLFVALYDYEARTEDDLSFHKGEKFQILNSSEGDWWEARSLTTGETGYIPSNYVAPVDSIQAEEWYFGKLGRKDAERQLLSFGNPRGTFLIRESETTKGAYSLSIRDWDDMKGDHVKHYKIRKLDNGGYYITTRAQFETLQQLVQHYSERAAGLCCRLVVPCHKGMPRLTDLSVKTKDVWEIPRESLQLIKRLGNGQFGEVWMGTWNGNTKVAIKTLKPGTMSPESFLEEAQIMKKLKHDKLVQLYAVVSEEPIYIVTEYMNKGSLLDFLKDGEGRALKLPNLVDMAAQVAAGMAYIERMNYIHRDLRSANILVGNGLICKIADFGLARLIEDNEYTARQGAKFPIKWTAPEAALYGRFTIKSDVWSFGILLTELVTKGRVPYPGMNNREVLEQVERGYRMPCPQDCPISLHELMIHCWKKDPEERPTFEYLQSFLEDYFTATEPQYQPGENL

[5] = target: Tyrosine-protein kinase ABL1 (Homo sapiens, UniProt P00519); assay: Inhibition of ABL (unknown origin) at 30 uM by microfluidic mobility shift assay relative to control; how it was run: as §1
Chain of Tyrosine-protein kinase ABL1 (P00519 whole entry): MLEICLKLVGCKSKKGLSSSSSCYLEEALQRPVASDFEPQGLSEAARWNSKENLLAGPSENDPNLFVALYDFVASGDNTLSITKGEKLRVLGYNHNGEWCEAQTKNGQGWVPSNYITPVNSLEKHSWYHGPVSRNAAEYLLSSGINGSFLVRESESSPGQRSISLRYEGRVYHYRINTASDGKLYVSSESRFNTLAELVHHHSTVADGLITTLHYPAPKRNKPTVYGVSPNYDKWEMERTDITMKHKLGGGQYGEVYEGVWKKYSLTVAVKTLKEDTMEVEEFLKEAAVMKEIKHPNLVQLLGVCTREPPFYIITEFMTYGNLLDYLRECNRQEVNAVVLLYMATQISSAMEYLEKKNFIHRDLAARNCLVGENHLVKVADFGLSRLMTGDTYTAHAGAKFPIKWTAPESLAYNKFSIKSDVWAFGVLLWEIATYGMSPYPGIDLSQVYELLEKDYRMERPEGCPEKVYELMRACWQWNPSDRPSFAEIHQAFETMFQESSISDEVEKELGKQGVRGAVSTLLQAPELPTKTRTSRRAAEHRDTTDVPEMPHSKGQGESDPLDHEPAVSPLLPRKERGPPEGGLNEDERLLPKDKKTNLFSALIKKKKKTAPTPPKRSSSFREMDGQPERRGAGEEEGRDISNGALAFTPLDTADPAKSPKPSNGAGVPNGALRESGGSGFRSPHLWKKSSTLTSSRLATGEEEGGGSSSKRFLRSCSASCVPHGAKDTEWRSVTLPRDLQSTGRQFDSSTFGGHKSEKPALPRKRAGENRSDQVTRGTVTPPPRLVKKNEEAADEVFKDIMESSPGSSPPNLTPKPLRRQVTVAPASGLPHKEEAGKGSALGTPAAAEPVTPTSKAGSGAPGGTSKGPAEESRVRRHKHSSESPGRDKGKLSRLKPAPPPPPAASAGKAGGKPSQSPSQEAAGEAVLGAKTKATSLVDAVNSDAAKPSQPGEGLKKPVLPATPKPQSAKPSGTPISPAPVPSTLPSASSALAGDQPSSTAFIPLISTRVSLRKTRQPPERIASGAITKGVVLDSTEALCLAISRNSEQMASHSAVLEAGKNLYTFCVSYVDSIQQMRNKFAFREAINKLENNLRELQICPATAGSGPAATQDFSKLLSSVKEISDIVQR

[6] = target: Mitogen-activated protein kinase 14 (Homo sapiens) (UniProt Q16539); assay: Inhibition of p38alpha (unknown origin) at 30 uM by microfluidic mobility shift assay relative to control; how it was run: as §1
Chain of Mitogen-activated protein kinase 14 (Homo sapiens) (Q16539 whole entry): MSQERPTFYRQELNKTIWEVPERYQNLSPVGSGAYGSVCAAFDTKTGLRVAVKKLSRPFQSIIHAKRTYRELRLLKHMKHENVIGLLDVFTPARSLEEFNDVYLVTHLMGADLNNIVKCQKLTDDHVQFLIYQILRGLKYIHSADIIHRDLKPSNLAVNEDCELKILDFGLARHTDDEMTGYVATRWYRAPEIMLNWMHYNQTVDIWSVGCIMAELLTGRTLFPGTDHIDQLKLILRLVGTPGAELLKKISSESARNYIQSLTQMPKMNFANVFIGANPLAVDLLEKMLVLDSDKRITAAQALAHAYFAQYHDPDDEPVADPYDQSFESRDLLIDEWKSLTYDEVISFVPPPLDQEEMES

[7] = target: Mitogen-activated protein kinase 3 (Homo sapiens, UniProt P27361); assay: Inhibition of ERK1 (unknown origin) at 30 uM by microfluidic mobility shift assay relative to control; how it was run: as §1
Chain of Mitogen-activated protein kinase 3 (P27361 whole entry): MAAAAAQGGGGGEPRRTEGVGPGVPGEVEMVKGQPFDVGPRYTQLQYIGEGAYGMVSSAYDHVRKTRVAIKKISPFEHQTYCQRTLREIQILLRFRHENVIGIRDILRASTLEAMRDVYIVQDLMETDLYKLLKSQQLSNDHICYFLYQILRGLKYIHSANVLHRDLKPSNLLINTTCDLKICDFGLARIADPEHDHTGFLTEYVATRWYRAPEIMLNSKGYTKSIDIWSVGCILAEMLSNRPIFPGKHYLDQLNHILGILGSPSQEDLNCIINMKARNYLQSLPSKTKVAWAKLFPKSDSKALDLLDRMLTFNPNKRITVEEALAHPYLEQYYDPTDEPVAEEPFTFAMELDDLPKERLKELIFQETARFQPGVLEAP

[8] = target: Serine/threonine-protein kinase Chk2 (Homo sapiens, UniProt O96017); assay: Inhibition of CHK2 (unknown origin) at 30 uM by microfluidic mobility shift assay relative to control; how it was run: as §1
Chain of Serine/threonine-protein kinase Chk2 (O96017 whole entry): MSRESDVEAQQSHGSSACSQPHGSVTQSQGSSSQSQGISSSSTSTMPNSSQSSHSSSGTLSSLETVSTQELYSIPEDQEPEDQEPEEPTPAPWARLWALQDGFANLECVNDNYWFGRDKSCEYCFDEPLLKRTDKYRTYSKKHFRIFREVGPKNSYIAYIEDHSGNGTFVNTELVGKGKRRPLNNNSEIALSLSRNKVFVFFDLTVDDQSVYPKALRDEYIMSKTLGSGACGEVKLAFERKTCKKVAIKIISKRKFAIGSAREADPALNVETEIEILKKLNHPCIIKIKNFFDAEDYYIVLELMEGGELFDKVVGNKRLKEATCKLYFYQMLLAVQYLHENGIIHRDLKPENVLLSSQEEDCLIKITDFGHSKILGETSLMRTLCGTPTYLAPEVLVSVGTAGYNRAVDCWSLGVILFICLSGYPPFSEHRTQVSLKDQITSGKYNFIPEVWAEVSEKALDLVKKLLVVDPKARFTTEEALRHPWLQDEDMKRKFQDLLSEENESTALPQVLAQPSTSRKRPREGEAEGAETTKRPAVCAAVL

[9] = target: T1, Serine/threonine-protein kinase Chk1 (Homo sapiens) (UniProt O14757); assay: Inhibition of CHK1 (unknown origin) at 30 uM by microfluidic mobility shift assay relative to control; how it was run: as §1
T1 sequence (whole entry): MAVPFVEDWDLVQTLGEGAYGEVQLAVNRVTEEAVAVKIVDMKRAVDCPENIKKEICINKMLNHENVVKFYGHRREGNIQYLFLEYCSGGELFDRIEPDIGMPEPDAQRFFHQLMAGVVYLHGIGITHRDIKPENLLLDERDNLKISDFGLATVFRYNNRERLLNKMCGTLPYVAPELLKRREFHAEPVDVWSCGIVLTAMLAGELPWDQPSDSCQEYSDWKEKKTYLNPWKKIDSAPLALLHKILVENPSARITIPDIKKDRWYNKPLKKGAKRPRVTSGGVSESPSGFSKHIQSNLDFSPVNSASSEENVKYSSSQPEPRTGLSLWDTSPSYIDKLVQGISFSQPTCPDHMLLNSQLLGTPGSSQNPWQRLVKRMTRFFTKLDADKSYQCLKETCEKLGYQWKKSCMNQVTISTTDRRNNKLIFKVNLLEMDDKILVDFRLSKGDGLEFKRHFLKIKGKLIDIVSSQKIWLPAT

[10] = target: T2, Serine/threonine-protein kinase D2 (Homo sapiens) (UniProt Q9BZL6); assay: Inhibition of PKD2 (unknown origin) at 30 uM by microfluidic mobility shift assay relative to control; how it was run: as §1
T2 sequence (whole entry): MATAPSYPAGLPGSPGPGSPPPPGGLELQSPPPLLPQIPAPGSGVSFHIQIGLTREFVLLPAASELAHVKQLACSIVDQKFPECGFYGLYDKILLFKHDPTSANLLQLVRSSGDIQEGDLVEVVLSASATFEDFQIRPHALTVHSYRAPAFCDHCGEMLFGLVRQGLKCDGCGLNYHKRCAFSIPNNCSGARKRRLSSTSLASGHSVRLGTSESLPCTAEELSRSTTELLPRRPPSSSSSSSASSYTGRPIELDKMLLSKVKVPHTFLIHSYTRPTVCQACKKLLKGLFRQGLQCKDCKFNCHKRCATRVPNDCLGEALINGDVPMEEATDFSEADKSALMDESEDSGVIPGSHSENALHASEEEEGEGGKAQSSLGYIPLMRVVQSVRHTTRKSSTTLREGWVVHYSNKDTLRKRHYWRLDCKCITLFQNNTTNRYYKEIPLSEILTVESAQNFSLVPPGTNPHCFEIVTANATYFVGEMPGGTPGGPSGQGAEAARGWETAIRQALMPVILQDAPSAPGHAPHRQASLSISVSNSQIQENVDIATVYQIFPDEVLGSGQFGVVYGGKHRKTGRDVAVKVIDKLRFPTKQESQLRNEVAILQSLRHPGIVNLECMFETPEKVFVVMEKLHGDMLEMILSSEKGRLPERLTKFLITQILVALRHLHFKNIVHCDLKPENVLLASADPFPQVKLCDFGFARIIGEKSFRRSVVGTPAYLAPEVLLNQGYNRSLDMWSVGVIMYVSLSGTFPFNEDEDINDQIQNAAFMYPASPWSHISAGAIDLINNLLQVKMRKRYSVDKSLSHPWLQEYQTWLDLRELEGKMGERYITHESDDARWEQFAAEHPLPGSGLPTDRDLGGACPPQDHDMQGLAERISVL

[11] = target: T3, MAP kinase-activated protein kinase 5 (Homo sapiens) (UniProt Q8IW41); assay: Inhibition of MAPKAPK5 (unknown origin) at 30 uM by microfluidic mobility shift assay relative to control; how it was run: as §1
T3 sequence (whole entry): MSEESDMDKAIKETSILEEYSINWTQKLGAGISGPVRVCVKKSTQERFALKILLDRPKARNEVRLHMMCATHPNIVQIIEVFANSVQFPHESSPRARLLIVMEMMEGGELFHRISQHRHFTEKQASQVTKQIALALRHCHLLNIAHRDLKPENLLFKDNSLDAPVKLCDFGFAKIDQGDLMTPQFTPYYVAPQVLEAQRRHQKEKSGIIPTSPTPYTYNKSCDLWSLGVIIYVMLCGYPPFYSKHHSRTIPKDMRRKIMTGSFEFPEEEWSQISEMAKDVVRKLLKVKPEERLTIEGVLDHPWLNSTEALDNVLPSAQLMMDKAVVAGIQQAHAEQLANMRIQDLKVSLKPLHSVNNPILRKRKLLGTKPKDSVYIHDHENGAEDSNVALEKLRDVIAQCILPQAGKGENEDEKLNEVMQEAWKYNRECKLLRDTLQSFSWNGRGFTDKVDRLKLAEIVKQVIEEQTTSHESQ

[12] = target: MAP kinase-activated protein kinase 2 (Homo sapiens) (UniProt P49137); assay: Inhibition of MK2 (unknown origin) at 30 uM by microfluidic mobility shift assay relative to control; how it was run: as §1
Chain of MAP kinase-activated protein kinase 2 (Homo sapiens) (P49137 whole entry, looked up): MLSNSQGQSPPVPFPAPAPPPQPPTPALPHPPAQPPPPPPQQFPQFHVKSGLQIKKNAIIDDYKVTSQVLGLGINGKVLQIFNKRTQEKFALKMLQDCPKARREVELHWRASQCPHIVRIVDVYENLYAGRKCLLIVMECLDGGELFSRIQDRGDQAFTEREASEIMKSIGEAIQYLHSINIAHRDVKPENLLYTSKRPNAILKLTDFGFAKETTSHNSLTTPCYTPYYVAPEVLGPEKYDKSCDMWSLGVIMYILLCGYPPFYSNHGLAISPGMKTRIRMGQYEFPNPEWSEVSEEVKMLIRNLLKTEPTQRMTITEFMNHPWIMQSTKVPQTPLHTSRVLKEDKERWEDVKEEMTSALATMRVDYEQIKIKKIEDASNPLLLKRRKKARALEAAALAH

[13] = target: Ribosomal protein S6 kinase alpha-1 (Homo sapiens, UniProt Q15418); assay: Inhibition of RSK1 (unknown origin) at 30 uM by microfluidic mobility shift assay relative to control; how it was run: as §1
Chain of Ribosomal protein S6 kinase alpha-1 (Q15418 whole entry): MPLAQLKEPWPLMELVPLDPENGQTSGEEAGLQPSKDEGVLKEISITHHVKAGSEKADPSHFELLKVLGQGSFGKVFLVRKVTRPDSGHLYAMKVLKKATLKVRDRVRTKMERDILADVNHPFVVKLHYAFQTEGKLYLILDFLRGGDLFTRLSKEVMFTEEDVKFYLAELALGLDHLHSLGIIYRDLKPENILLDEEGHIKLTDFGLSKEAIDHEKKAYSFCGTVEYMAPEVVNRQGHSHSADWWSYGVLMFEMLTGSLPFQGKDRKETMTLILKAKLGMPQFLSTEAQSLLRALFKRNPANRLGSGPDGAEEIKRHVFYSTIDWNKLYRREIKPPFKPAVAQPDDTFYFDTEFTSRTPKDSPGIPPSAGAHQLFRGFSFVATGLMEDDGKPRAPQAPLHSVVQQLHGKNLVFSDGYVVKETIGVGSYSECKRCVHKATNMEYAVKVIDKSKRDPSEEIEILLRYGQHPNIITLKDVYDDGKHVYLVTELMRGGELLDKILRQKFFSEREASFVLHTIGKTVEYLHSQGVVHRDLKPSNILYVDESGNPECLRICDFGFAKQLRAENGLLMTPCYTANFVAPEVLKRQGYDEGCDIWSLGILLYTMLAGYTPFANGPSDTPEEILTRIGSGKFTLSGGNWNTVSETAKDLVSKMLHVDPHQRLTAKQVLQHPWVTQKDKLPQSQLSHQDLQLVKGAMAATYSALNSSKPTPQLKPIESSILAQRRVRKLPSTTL

[14] = organism: Homo sapiens; assay: Inhibition of PKA (unknown origin) at 30 uM by microfluidic mobility shift assay relative to control; how it was run: as §1
[15] = target: RAC-alpha serine/threonine-protein kinase (Homo sapiens, UniProt P31749); assay: Inhibition of AKT1 (unknown origin) at 30 uM by microfluidic mobility shift assay relative to control; how it was run: as §1

Compound	inhibition [1] [%]	inhibition [2] [%]	inhibition [3] [%]	inhibition [4] [%]	inhibition [5] [%]	inhibition [6] [%]	inhibition [7] [%]	inhibition [8] [%]	inhibition [9] [%]	inhibition [10] [%]	inhibition [11] [%]	inhibition [12] [%]	inhibition [13] [%]	inhibition [14] [%]	inhibition [15] [%]
O=S(=O)(c1cccc2cnccc12)N1CCC2(CCCCN2)CC1	15	18	3	9	12	7	0	26	0	24	25	14	66	89	27
OC1CCC2(CCN(c3ncnc4[nH]cnc34)CC2)NC1 (racemic)	21	26	4	18	25	3	46	53	71	48	30	11	67	99	93
c1nc(N2CCC3(CCCNC3)CC2)c2nc[nH]c2n1	64	70	4	63	82	0	55	72	97	91	51	74	81	100	98
c1nc(N2CCC3(CCCOC3)CC2)c2nc[nH]c2n1	37	34	2	36	33	3	41	28	26	17	9	15	46	67	25
c1ccc(CC2CCC3(CCN(c4ncnc5[nH]cnc45)CC3)NC2)cc1 (racemic)	44	35	18	20	31	6	31	58	67	30	7	15	48	95	80
c1nc(N2CCC3(CCCCO3)CC2)c2nc[nH]c2n1	52	35	12	97	36	0	31	47	22	40	24	20	64	77	26
O=S(=O)(c1cccc2cnccc12)N1CCC2(CCNC2)CC1	10	3	4	1	0	9	14	59	46	19	18	13	33	76	18
COC(=O)C1CCC2(CCN(c3ncnc4[nH]cnc34)CC2)NC1 (racemic)	16	16	10	6	18	8	14	16	36	36	21	6	35	87	61
c1ccc(C2CCC3(CCN(c4ncnc5[nH]cnc45)CC3)NC2)cc1 (stereo not given)	62	44	31	18	51	10	26	44	69	33	23	17	64	96	85
